Experiments:
[1] = target: Intestinal-type alkaline phosphatase (Bos taurus) (UniProt P19111); test: Inhibition of bovine intestinal alkaline phosphatase assessed as residual enzyme activity at 0.1 mM in presence of 1% DMSO at pH 10.4 at 37 degC relative to untreated control
How it was run: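 Screening in 25 mM piperazine, 25 mM glycylglycine, 5 mM MgCl2, 5 µM ZnCl2, pH 10.4, 37 °C. BIAP (0.1–0.3 µg/mL) preincubated 10 min with 0.1 mM compound (final DMSO 1% v/v), no substrate. Reaction started with 0.05 mM pNPP; read at 420 nm (ε 18.6 cm⁻¹ mM⁻¹). Activity given relative to inhibitor-free control; sample-to-sample error 5%.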

[2] = organism: Sus scrofa; test: Inhibition of porcine kidney tissue non-specific alkaline phosphatase assessed as residual enzyme activity at 0.4 mM in presence of 4% DMSO at pH 10.4 at 37 degC relative to untreated control

Intestinal-type alkaline phosphatase (Bos taurus), sequence (P19111 20-506 limits assumed): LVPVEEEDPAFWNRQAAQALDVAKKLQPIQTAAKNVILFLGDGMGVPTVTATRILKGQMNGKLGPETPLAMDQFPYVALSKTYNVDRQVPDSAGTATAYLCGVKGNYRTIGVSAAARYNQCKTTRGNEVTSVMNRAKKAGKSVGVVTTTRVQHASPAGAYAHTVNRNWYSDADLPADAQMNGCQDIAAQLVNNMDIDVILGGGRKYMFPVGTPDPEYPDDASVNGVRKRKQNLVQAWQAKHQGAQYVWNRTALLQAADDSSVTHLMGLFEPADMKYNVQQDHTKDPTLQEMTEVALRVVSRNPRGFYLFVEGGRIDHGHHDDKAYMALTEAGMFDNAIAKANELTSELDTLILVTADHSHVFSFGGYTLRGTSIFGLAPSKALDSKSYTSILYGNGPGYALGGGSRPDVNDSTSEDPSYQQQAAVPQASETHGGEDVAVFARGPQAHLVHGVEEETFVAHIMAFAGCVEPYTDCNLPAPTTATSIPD

| Activity [1] | Activity [2] | Compound |
| --- | --- | --- |
| 116% | 100% | COc1cccc(C(=O)c2c(-c3ccc(OC)cc3[N+](=O)[O-])sc3ccccc23)c1 |
| 37% | 99% | COc1ccc(-c2sc3ccccc3c2C=O)cc1 |
| 78% | 97% | COc1ccc(-c2sc3ccccc3c2OC)cc1 |
| 106% | 91% | COc1ccc(-c2sc3ccccc3c2N2CCCCC2)cc1 |
| 107% | 94% | Clc1ccc(Oc2csc3ccccc23)cc1 |
| 73% | 96% | COc1c(-c2ccccc2C)sc2ccccc12 |
| 95% | 100% | COc1ccc(C(=O)c2c(-c3ccc(OC)cc3[N+](=O)[O-])sc3ccccc23)cc1 |
| 114% | 97% | COc1ccc(-c2sc3ccccc3c2C(=O)c2ccccc2)c([N+](=O)[O-])c1 |
| 91% | 92% | N#Cc1ccccc1-c1sc2ccccc2c1C(=O)c1ccccc1 |
| 120% |  | N#Cc1sc2ccccc2c1-c1cccnc1 |
| 110% | 79% | N#Cc1ccccc1-c1sc2ccccc2c1C=O |
| 106% |  | N#Cc1c(-c2cccnc2)sc2ccccc12 |
| 87% | 85% | N#Cc1ccc(Oc2csc3ccccc23)cc1 |
| 105% | 100% | [O-][s+]1cc(Br)c2ccccc21 (centres undefined) |
| 99% | 90% | COc1c(-c2ccccn2)sc2ccccc12 |
| 57% | 79% | COc1c(-c2ccccc2C#N)sc2ccccc12 |
| 97% | 111% | [O-][s+]1cc(N2CCOCC2)c2ccccc21 (centres undefined) |
| 115% |  | N#Cc1c(-c2cccc(Cl)c2)sc2ccccc12 |
| 119% | 94% | c1ccc(-c2cc3ccccc3s2)nc1 |
| 96% | 82% | COc1ccc(Oc2csc3ccccc23)cc1 |
| 69% |  | N#Cc1c(-c2ccc(Cl)cc2)sc2ccccc12 |
| 66% | 85% | N#Cc1ccccc1-c1sc2ccccc2c1Oc1ccc(F)cc1 |
| 121% | 86% | O=[N+]([O-])c1ccccc1-c1cc2ccccc2s1 |
| 30% | 80% | O=Cc1c(-c2ccc(C(F)(F)F)cc2)sc2ccccc12 |
| 122% | 84% | FC(F)(F)Cc1c(-c2cccnc2)sc2ccccc12 |

| Activity [1] | Activity [2] | Compound |
| --- | --- | --- |
| 82% | 97% | N#Cc1ccc(Oc2c(-c3ccccc3C#N)sc3ccccc23)cc1 |
| 80% | 87% | COc1c(-c2ccccc2)sc2ccccc12 |
| 148% | 76% | NCc1c(-c2ccccc2)sc2ccccc12 |
| 40% | 96% | COc1ccc(C(=O)c2csc3ccccc23)cc1 |
| 88% | 91% | COc1cc(-c2sc3ccccc3c2C#N)cc(OC)c1OC |
| 110% | 91% | N#Cc1ccccc1-c1sc2ccccc2c1Oc1ccccc1 |
| 127% | 97% | Cc1ccc(-c2cc3ccccc3s2)c([N+](=O)[O-])c1 |
| 101% | 79% | N#Cc1ccccc1-c1sc2ccccc2c1Oc1ccc(Cl)cc1 |
| 120% | 85% | O=Cc1csc2ccccc12 |
| 116% | 78% | O=Cc1c(-c2ccccc2[N+](=O)[O-])sc2ccccc12 |
| 49% | 109% | Oc1ccccc1N1CCN(c2csc3ccccc23)CC1 |
| 92% | 80% | c1ccc2c(N3CCCCC3)csc2c1 |
| 92% | 92% | N#Cc1csc2ccccc12 |
| 109% | 79% | [O-][s+]1cc(Oc2ccc(F)cc2)c2ccccc21 (centres undefined) |
| 99% | 81% | c1ccc(-c2sc3ccccc3c2N2CCCCC2)cc1 |
| 107% | 93% | O=[N+]([O-])c1cc(Cl)ccc1-c1cc2ccccc2s1 |
| 9% |  | O=Cc1c(-c2ccc(Cl)cc2)sc2ccccc12 |
| 63% |  | COC(=O)C(Cc1c(-c2ccc(C(F)(F)F)cc2)sc2ccccc12)NCc1ccccc1 (centres undefined) |
| 103% | 105% | N#Cc1cc2ccccc2s1 |
| 101% | 87% | N#Cc1ccccc1-c1c(OCC(F)(F)F)sc2ccccc12 |
| 103% | 103% | COc1ccc(-c2sc3ccccc3c2CN)c(N)c1 |
| 94% | 90% | FC(F)c1c(-c2ccccc2)sc2ccccc12 |
| 43% | 80% | O=C(c1ccccc1)c1csc2ccccc12 |
| 64% | 86% | COc1c(-c2cnc3ccccc3c2)sc2ccccc12 |
| 62% | 95% | O=Cc1c(-c2cccc(Cl)c2)sc2ccccc12 |

| Activity [1] | Activity [2] | Compound |
| --- | --- | --- |
| 134% | 84% | CN(C)c1cccc(-c2sc3ccccc3c2CN)c1 |
| 97% |  | COc1cccc(-c2sc3ccccc3c2C#N)c1 |
| 107% | 100% | COc1ccc(Oc2c[s+]([O-])c3ccccc23)cc1 (centres undefined) |
| 90% | 93% | COc1csc2ccccc12 |
| 18% | 99% | N#Cc1c(-c2ccc3ccccc3c2)sc2ccccc12 |
| 119% | 93% | O=Cc1c(-c2cccnc2)sc2ccccc12 |
| 117% | 111% | COc1ccc(-c2sc3ccccc3c2C(=O)c2ccccc2OC)c([N+](=O)[O-])c1 |
| 100% |  | COc1ccc(-c2csc3ccccc23)cc1 |
| 99% | 96% | COc1ccc(-c2cc3ccccc3s2)c([N+](=O)[O-])c1 |
| 104% | 91% | c1ccc(Oc2c(-c3ccccc3)sc3ccccc23)cc1 |
| 124% | 92% | COc1ccc(-c2sc3ccccc3c2C(=O)c2cc(OC)c(OC)c(OC)c2)c([N+](=O)[O-])c1 |
| 102% | 97% | FC(F)(F)COc1sc2ccccc2c1-c1cccnc1 |
| 9% |  | O=Cc1ccc(Oc2csc3ccccc23)cc1 |
| 41% | 77% | O=Cc1c(-c2ccccc2)sc2ccccc12 |
| 107% | 101% | COc1ccc(C(=O)c2c(-c3ccccc3[N+](=O)[O-])sc3ccccc23)cc1 |
| 92% | 98% | COc1ccccc1C(=O)c1c(-c2ccccc2[N+](=O)[O-])sc2ccccc12 |
| 115% |  | COC(=O)C(Cc1c(-c2ccc(C#N)cc2)sc2ccccc12)NCc1ccccc1 (centres undefined) |
| 82% | 83% | CN(C)c1ccc(-c2sc3ccccc3c2C#N)cc1 |
| 142% | 94% | COc1ccc(-c2sc3ccccc3c2CN)c(OC)c1OC |
| 63% | 97% | O=Cc1c(-c2ccccc2Cl)sc2ccccc12 |
| 5% | 85% | Cc1ccccc1-c1sc2ccccc2c1C#N |
| 104% | 78% | Fc1ccc(Oc2csc3ccccc23)cc1 |
| 107% | 93% | N#Cc1ccccc1-c1sc2ccccc2c1N1CCOCC1 |
| 125% | 95% | COc1ccc(-c2sc3ccccc3c2C(=O)c2cc(OC)c(O)c(OC)c2)c([N+](=O)[O-])c1 |
| 127% | 101% | COc1cc(Oc2c[s+]([O-])c3ccccc23)cc(OC)c1OC (centres undefined) |

| Activity [1] | Activity [2] | Compound |
| --- | --- | --- |
| 102% |  | COc1c(-c2ccc3ccccc3c2)sc2ccccc12 |
| 41% | 54% | Ic1cc2ccccc2s1 |
| 107% | 93% | Cc1ccc(-c2cc3ccccc3s2)c(N)c1 |
| 121% | 106% | COc1ccc(Oc2c(-c3ccccc3C#N)sc3ccccc23)c(OC)c1OC |
| 106% | 98% | COc1ccc(Oc2c(-c3ccccc3C#N)sc3ccccc23)cc1 |
| 105% | 111% | NCc1c(-c2cccnc2)sc2ccccc12 |
| 98% | 96% | COc1cccc(C(=O)c2c(-c3ccccc3[N+](=O)[O-])sc3ccccc23)c1 |
| 96% | 97% | N#Cc1c(-c2ccc(C(F)(F)F)cc2)sc2ccccc12 |
| 102% | 104% | [O-][s+]1cc(Oc2ccccc2)c2ccccc21 (centres undefined) |
| 70% | 108% | COc1ccc(C(=O)c2c(-c3ccc(OC)cc3)sc3ccccc23)cc1 |
| 108% | 99% | c1ccc2c(N3CCOCC3)csc2c1 |
| 110% | 101% | [O-][s+]1cc(N2CCCCC2)c2ccccc21 (centres undefined) |
| 113% | 100% | CC(C)(C)c1ccc(Oc2csc3ccccc23)cc1 |
| 122% | 103% | [O-][s+]1cc(Oc2ccc(Cl)cc2)c2ccccc21 (centres undefined) |
| 110% |  | O=Cc1c(-c2cnc3ccccc3c2)sc2ccccc12 |
| 95% |  | N#Cc1c(-c2cnc3ccccc3c2)sc2ccccc12 |
| 94% |  | N#Cc1c(-c2ccccn2)sc2ccccc12 |
| 115% |  | N#Cc1sc2ccccc2c1-c1ccc(C(F)(F)F)cc1 |
| 94% |  | COc1ccc(-c2sc3ccccc3c2C#N)cc1 |
| 76% |  | N#Cc1c(-c2ccccc2)sc2ccccc12 |
| 90% |  | N#Cc1ccccc1-c1sc2ccccc2c1C#N |
| 108% |  | COC(=O)/C(=C\c1c(-c2ccc(C#N)cc2)sc2ccccc12)NCc1ccccc1 |

| Compound | Activity [1] | Activity [2] |
| --- | --- | --- |
| CN1CCN(c2c[s+]([O-])c3ccccc23)CC1 (centres undefined) | 102% | 95% |
| CN1CCN(c2csc3ccccc23)CC1 | 107% | 97% |
